From ChEMBL document CHEMBL4033788, “Novel Ligustrazine-Based Analogs of Piperlongumine Potently Suppress Proliferation and Metastasis of Colorectal Cancer Cells in Vitro and in Vivo” (J Med Chem, 2018) come the findings set out here.

The source made the active and inactive calls. The calls are words filed in the database; no cut-off is given here.

The subject of one series is A549. As to the kind of experiment: Antiproliferative activity against human A549 cells after 72 hrs by MTT assay. Type of series: functional, cell-based. To be noted: A549, 72 h.
In series [1] the test system is HCT-116. The series is described as follows: Antiproliferative activity against human HCT116 cells at […] pretreated with GSH for 1 hr measured after 72 hrs by MTT assay relative to control. It counts as functional. For orientation: Tetrazolium assays rely on reduction of a dye to a coloured formazan, in cell work by metabolically active cells.
Series [2] can be described thus: Stability of compound in stimulated gastric fluid at 1 uM after 4 hrs by LC-MS/MS analysis.
Series [3] concerns HCT-116. As to the kind of experiment: Antiproliferative activity against human HCT116 cells at […] after 72 hrs by MTT assay relative to control. It counts as functional. To be noted: HCT-116, 72 h.
Series [4] can be described thus: Thiol reactivity in DMSO assessed as methyl 2-(3-chloro-2-oxo-1-(3-(3,5,6-trimethylpyrazin-2-yl)acryloyl)piperidin-4-ylthio)acetate formation at 5 mg up to 8 hrs in presence of methyl thioglycolate by 1H NMR analysis.
Series [5] has as its target RAC-alpha serine/threonine-protein kinase (Homo sapiens) (UniProt P31749). The series is described as follows: Inhibition of TGF-beta1-induced AKT phosphorylation in human HCT116 cells after 48 hrs by Western blot analysis. Type of series: cell-based. A digest of the protocol: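 HCT-116 cells treated with or without TGF-β1 (10 ng/mL) for 48 h, with or without test agent. Lysates (20 μg/lane) run on 7.5% SDS-PAGE and transferred to PVDF. Probed for p-Akt (Ser473), Akt, p-GSK-3β (S9), GSK-3β, E-cadherin, MMP-9 and β-actin, detected by ECL. Densitometry relative to β-actin or total protein. Three independent experiments.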
In general terms: A western blot detects proteins with antibodies after separation by electrophoresis.

For series [6], the system named is Mus musculus. The series is described as follows: Hepatotoxicity in BALB/c nude mouse xenografted with human HCT116 cells at 2.5 to 5 mg/kg, ip administered for 21 consecutive days. It counts as toxicity, organism-based. To be noted: in vivo. A digest of the protocol:
(§1)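 Male BALB/c nude mice (3−5 weeks) inoculated sc with 1 × 10^7 HCT-116 cells; at tumour volume about 75 mm3 randomized (n = 8 per group) and dosed ip daily at 2.5 or 5 mg/kg for 21 consecutive days. Body weights monitored; liver, kidney, lung and heart inspected for size and morphology at sacrifice.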

Series [7] deals with HCT-116. As to the kind of experiment: Antimetastatic activity against human HCT116 cells xenografted in BALB/c nude mouse model assessed as reduction in lung metastatic tumor at 2 to 4 mg/kg, ip administered thrice a week for 6 consecutive weeks by H and E staining-based assay. It counts as functional, organism-based. A digest of the protocol: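 BALB/c nude mice received HCT-116 cells into the tail vein, then were randomized and dosed intraperitoneally (1, 2 or 4 mg/kg) three times weekly. Body weight recorded weekly. Lungs sectioned (4 μm), H&E stained, and nodule number and area scored blinded in three sections per mouse. Nodule counts n = 4–6 per group.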
(In general: In xenograft studies the graft and the host belong to different species.)

The nature of series [8]: Acute toxicity in ICR mouse assessed as survival rate at 200 mg/kg, ip administered for 14 days relative to control. It counts as organism-based. The note with it: in vivo.
Series [9] addresses T1, Catenin beta-1 (Homo sapiens) (UniProt P35222).
T1 sequence (whole entry): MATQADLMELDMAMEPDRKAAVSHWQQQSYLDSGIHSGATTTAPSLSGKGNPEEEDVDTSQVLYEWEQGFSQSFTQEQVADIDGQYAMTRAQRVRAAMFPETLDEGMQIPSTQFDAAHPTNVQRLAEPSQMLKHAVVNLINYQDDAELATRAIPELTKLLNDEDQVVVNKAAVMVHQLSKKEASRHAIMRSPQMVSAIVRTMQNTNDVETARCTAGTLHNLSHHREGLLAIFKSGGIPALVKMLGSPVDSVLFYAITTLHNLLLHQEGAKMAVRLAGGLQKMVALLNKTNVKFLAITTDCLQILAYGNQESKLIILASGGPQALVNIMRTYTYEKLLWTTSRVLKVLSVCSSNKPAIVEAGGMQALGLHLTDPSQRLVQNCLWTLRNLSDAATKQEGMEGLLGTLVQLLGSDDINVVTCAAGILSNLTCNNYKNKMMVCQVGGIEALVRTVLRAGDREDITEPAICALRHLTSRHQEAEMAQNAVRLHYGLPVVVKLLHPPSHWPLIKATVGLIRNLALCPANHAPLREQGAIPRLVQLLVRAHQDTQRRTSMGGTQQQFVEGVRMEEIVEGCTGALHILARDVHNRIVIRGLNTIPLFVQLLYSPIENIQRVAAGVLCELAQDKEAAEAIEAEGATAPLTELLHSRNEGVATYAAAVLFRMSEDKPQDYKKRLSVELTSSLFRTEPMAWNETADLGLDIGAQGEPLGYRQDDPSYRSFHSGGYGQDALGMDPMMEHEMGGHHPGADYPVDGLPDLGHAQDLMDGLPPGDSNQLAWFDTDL
The series is described as follows: Inhibition of TGF-beta1-regulated increase in nuclear beta-catenin in human HCT116 cells at 2 to 50 nM after 48 hrs by Western blot analysis. It counts as cell-based. A digest of the protocol:
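Cytoplasmic and nuclear β-catenin were measured by Western blot in HCT-116 cells given TGF-β1 (10 ng/mL) for 48 h, with or without compound, against 0.1% DMSO vehicle. Lysates (20 μg/lane) were run on 7.5% gels and transferred to PVDF, with Lamin A among the antibodies used. Blots were read by ECL and densitometry, n = 3 independent experiments.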

Series [10] concerns Mus musculus. The series is described as follows: Toxicity in BALB/c nude mouse xenografted with human HCT116 cells assessed as mortality at 2 to 4 mg/kg, ip administered thrice a week for 6 consecutive weeks. To be noted: in vivo. Type of series: organism-based. A digest of the protocol: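 Lung metastasis model: HCT-116 cells in serum-free medium injected into tail vein of BALB/c nude mice, then randomized and given vehicle or compound ip (1, 2 or 4 mg/kg) three times a week. Body weight recorded weekly, survival monitored (n = 6); mice sacrificed after 40 days and lungs examined by H&E histology.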

In series [11] the test system is Mus musculus. As to the kind of experiment: Toxicity in BALB/c nude mouse xenografted with human HCT116 cells assessed as abnormality in lung at 2.5 to 5 mg/kg, ip administered for 21 consecutive days. It counts as organism-based. To be noted: in vivo. A digest of the protocol:
as §1

The subject of series [12] is HCT-116. As to the kind of experiment: Antitumor activity against human HCT116 cells xenografted in BALB/c nude mouse assessed as reduction in tumor size at 2.5 to 5 mg/kg, ip administered daily for 21 consecutive days. Type of series: functional, organism-based. A digest of the protocol:
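Male BALB/c nude mice, 3–5 weeks old, inoculated subcutaneously with 1 × 10^7 HCT-116 cells. At about 75 mm³ tumor volume, randomized (n = 8/group) and dosed intraperitoneally daily. Volume by caliper as d² × D/2. At the end, tumors excised and weighed; inhibition = (Wcontrol − Wtreated)/Wcontrol × 100%.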

Series [13] concerns HCT-116. The series is described as follows: Antiproliferative activity against human HCT116 cells at 8 uM after 72 hrs by MTT assay. Type of series: functional, cell-based. A digest of the protocol:
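HCT-116 cells pretreated with or without GSH (10 mM) for 1 h, washed, then treated for 72 h. Viability measured by MTT and inhibitory rates calculated. Mean ± SD of three independent experiments.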

The test system of a further series is K562. As to the kind of experiment: Antiproliferative activity against human K562 cells after 72 hrs in presence of ligustrazine by MTT assay. It counts as functional, cell-based. The note with it: K562, 72 h. A digest of the protocol: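 Cells grown in RPMI 1640 with 10% FBS in 96-well plates overnight, then exposed to test agents in triplicate for 72 h. MTT (5 mg/mL stock) added for the last 4 h, formazan dissolved in DMSO, absorbance read at 570 nm. Inhibition = (1 − OD treated/OD control) × 100%.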

Sequence of RAC-alpha serine/threonine-protein kinase (Homo sapiens) (P31749 whole entry): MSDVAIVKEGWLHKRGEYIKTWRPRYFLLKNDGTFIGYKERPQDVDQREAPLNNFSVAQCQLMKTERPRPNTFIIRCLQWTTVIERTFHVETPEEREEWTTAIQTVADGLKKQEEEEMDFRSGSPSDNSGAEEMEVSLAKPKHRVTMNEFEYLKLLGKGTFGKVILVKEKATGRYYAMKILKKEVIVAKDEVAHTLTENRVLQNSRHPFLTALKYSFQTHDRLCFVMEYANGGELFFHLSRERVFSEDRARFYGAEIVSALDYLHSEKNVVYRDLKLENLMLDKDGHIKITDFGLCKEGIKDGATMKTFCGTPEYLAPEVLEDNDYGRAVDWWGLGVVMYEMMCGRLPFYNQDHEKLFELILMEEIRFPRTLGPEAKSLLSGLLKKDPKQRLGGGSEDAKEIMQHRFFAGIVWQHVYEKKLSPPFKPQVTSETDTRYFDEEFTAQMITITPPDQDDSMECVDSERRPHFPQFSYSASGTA

As for `Cc1nc(C)c(/C=C/C(=O)N2CCC=C(Cl)C2=O)nc1C`, the IC50 – broadly, the concentration needed to halve the response being measured – in the series on A549 was 2.21 µM. For the same molecule, the inhibition (commonly the percentage by which the read-out fell short of the control) at […] with HCT-116 [1] is 36.1%; in the series on HCT-116 [3] it was 82.9%. The Stability result in [2] was “Stable”. For the same molecule, the Drug metabolism result in series [4] is reported as “Metabolite detected”. For the same molecule, the inhibition result in [5] is “Dose-dependent effect”. Also, the Activity entry in the series with Mus musculus [6], with Mus musculus [10] and with Mus musculus [11] was “Non-Toxic” throughout. Besides, the result with HCT-116 [7] and in the series with HCT-116 [12] was Active. The survival at 336 h in series [8] came to 30%. Moreover, the inhibition result in series [9] was “Active”.

In the case of `COc1cc(/C=C/C(=O)N2CCC=CC2=O)cc(OC)c1OC` [PIPLARTINE], in the series with HCT-116 [13], the result was Active. Besides, in the series on K562, the IC50 stood at 5.09 µM.
